Measurements taken from ChEMBL document CHEMBL2169879, “Design and synthesis of inhibitors of Plasmodium falciparum N-myristoyltransferase, a promising target for antimalarial drug discovery” (J Med Chem, 2012).
Blank lines part the entries; values can stand above or below the compound they belong to.

Tests used:
[1] = biological target: T1, Glycylpeptide N-tetradecanoyltransferase (Plasmodium falciparum (isolate 3D7), UniProt Q8ILW6); assay: Inhibition of Plasmodium falciparum N-myristoyltransferase using [3H]-myristoyl-CoA and GLYVSRLFNRLFQKK(Biotin)-NH2 as substrate after 30 mins scintillation proximity assay
T1 sequence (Q8ILW6 whole entry): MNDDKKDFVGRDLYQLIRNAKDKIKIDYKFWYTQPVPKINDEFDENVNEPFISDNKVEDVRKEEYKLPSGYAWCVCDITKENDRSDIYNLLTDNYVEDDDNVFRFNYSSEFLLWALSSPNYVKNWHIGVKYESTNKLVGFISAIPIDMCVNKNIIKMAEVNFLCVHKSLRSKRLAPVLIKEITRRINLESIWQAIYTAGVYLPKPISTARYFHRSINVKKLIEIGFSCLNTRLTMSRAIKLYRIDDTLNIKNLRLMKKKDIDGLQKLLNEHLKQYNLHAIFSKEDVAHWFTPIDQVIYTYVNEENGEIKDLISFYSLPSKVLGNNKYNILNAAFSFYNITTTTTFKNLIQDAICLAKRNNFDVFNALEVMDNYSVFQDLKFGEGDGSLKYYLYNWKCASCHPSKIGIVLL

[2] = biological target: T2, Glycylpeptide N-tetradecanoyltransferase 1 (Homo sapiens, UniProt P30419); assay: Inhibition of human N-myristoyltransferase using [3H]-myristoyl-CoA and GLYVSRLFNRLFQKK(Biotin)-NH2 as substrate after 30 mins scintillation proximity assay
T2 sequence (P30419 whole entry): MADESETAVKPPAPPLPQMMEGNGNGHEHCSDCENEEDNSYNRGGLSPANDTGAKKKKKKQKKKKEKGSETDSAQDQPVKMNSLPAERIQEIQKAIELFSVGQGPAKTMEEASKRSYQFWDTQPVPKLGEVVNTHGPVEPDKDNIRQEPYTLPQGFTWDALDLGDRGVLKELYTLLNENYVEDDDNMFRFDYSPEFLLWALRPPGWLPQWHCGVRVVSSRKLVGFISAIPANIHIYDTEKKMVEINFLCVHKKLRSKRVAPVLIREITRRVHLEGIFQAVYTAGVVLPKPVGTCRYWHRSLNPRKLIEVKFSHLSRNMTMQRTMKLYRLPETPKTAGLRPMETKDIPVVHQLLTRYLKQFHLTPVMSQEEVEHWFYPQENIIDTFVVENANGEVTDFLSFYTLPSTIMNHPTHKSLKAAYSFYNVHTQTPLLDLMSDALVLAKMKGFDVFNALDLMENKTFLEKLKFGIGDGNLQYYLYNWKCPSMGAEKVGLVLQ

Plasmodium falciparum = assay: Antiplasmodial activity against trophozoite-stage of Plasmodium falciparum 3D7 after 48 hrs by FACS analysis; type: functional, organism-based; conditions: 3D7, 48 h
Outline: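 Synchronous late-trophozoite 3D7 cultures at 1% parasitemia and 2% hematocrit with 0.5% DMSO, exposed to inhibitor from 10 μM down to 0.31 μM for a 48 h cycle at 37 °C. Aliquots stained with diluted hydroethidine for 20 min at 37 °C, then parasitemia read by flow cytometry. Untreated parasites and uninfected RBCs served as controls. EC50 from nonlinear regression, triplicate wells.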

[3] = Selectivity index, ratio of IC50 for human N-myristoyltransferase to IC50 for Plasmodium falciparum N-myristoyltransferase
Outline: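 Buffer was 30 mM Tris pH 7.4 with 4% DMSO; 30 min at 37 °C. Reaction stopped with streptavidin beads at pH 4. […] Ratio is IC50(HsNMT1)/IC50(PfNMT).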

[4] = Inhibition of Plasmodium vivax wild type N-myristoyltransferase using [3H]-myristoyl-CoA and GLYVSRLFNRLFQKK(Biotin)-NH2 as substrate after 30 mins scintillation proximity assay
[5] = biological target: Glycylpeptide N-tetradecanoyltransferase (Plasmodium vivax (strain Salvador I), UniProt A5K1A2, Y211A); assay: Inhibition of Plasmodium vivax […] N-myristoyltransferase Y211A mutant using [3H]-myristoyl-CoA and GLYVSRLFNRLFQKK(Biotin)-NH2 as substrate after 30 mins scintillation proximity assay
Outline: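 Purified NMT per 100 µL well: PfNMT 9.4 ng, PvNMT 4.8 ng, PvNMT Y211A 19.2 ng. Each well also held 62.5 nM [3H]-myristoyl-CoA and 500 nM biotinylated peptide in pH 7.4 Tris buffer with 4% DMSO. Incubation ran 30 min at 37°C. Reactions were stopped with streptavidin beads at pH 4 and counted after overnight settling. Inhibitor ranged 500 µM–2 nM. IC50 came from nonlinear regression, in duplicate.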

[6] = biological target: Glycylpeptide N-tetradecanoyltransferase 1 (Homo sapiens, UniProt P30419, Y296A); assay: Inhibition of human N-myristoyltransferase Y296A mutant using [3H]-myristoyl-CoA and GLYVSRLFNRLFQKK(Biotin)-NH2 as substrate after 30 mins scintillation proximity assay
Sequence of Glycylpeptide N-tetradecanoyltransferase 1 (Homo sapiens, UniProt P30419, Y296A) (P30419 whole entry Y296A): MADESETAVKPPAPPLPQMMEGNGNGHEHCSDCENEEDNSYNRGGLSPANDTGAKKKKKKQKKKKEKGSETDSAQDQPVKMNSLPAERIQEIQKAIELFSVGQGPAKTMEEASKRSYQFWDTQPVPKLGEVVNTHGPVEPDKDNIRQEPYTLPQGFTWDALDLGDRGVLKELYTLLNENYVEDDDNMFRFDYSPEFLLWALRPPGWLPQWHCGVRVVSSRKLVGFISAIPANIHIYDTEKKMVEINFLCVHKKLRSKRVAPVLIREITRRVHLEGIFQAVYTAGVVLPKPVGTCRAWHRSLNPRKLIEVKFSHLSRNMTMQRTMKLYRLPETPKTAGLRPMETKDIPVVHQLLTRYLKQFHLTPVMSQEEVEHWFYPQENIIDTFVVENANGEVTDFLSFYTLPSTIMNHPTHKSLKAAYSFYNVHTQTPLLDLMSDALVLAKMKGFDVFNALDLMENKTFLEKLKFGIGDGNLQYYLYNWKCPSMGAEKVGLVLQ

Sequence of Glycylpeptide N-tetradecanoyltransferase (Plasmodium vivax (strain Salvador I), UniProt A5K1A2, Y211A) (A5K1A2 whole entry Y211A): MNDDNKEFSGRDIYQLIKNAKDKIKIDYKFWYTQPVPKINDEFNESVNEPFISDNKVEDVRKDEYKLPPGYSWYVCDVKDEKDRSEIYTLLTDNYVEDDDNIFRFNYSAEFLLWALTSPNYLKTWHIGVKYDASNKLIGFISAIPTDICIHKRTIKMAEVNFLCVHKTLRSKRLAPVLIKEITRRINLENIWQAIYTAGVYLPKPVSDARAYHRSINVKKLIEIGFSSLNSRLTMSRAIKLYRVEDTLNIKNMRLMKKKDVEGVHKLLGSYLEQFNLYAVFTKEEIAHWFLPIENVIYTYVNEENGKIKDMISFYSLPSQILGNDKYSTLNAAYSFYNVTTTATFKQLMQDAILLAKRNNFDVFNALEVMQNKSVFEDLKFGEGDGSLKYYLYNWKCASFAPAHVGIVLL

Compound: c1ccc(CSc2cc3c(OC4CCNCC4)cccc3o2)cc1
- IC50 [1]: 38.2 µM

Compound: Cc1c(C(=O)OCc2ccccc2)oc2cccc(OC3CCNCC3)c12
- IC50 [2]: > 100 µM
- EC50 (Plasmodium falciparum): 1.2 µM
- IC50 [1]: 0.27 µM
- Ratio IC50 [3]: > 400

Compound: Cc1c(COc2ccccc2)oc2cccc(OC3CCNCC3)c12
- IC50 [1]: 6.6 µM
- Ratio IC50 [3]: > 16

Compound: Cc1c(-c2nc(-c3ccccc3)no2)oc2cccc(OC3CCNCC3)c12
- IC50 [1]: 17.9 µM
- Ratio IC50 [3]: > 12

Compound: Cc1c(/C=C/c2ccccc2)oc2cccc(OC3CCNCC3)c12
- IC50 [1]: 26.1 µM
- Ratio IC50 [3]: > 10

- EC50 (Plasmodium falciparum): 2.4 µM
- Ratio IC50 [3]: 28
Compound: Cc1c(C(=O)NCc2cccc3ccccc23)oc2cccc(OC3CCNCC3)c12

Compound: Cc1c(COCc2ccccc2)oc2cccc(OC3CCNCC3)c12
- EC50 (Plasmodium falciparum): 4.5 µM
- IC50 [1]: 7.1 µM
- Ratio IC50 [3]: 14

Compound: Cc1c(C(=O)NCc2ccccc2)oc2cccc(OC3CCNCC3)c12
- IC50 [1]: 13 µM

Compound: CCCCc1c(C)nc2ccc(OC)cc2c1SCCC#N
- IC50 [4]: 32.7 µM
- IC50 [5]: 150 µM

- IC50 [1]: > 200 µM
Compound: O=S(=O)(Cc1ccccc1)c1cc2c(OC3CCNCC3)cccc2o1

Compound: Cc1c(C(=O)OCc2cccc3ccccc23)oc2cccc(OC3CCNCC3)c12
- IC50 [1]: 1.4 µM

Compound: Cc1c(-c2nc(Cc3ccccc3)no2)oc2cccc(OC3CCNCC3)c12
- EC50 (Plasmodium falciparum): 2.1 µM
- IC50 [4]: 6.2 µM
- IC50 [5]: 16.6 µM

Compound: COc1cccc(COC(=O)c2oc3cccc(OC4CCNCC4)c3c2C)c1
- IC50 [2]: 45 µM
- IC50 [6]: 10 µM
- IC50 [5]: 2.7 µM

- IC50 [1]: > 100 µM
Compound: Cc1c(C(=O)NC2CCCCC2)oc2cccc(OC3CCNCC3)c12

Compound: Cc1c(C(=O)OCCc2ccccc2)oc2cccc(OC3CCNCC3)c12
- IC50 [1]: 4.1 µM

Compound: CCOC(=O)c1oc2cccc(OCCCNCc3cccnc3)c2c1C
- IC50 [2]: > 1000 µM
- IC50 [1]: 51 µM

Compound: Cc1c(CCc2ccccc2)oc2cccc(OC3CCNCC3)c12
- IC50 [1]: 131 µM

Compound: CCOC(=O)c1oc2cccc(OC3CCNCC3)c2c1C
- IC50 [2]: > 200 µM
- EC50 (Plasmodium falciparum): 15 µM
- IC50 [1]: 16.5 µM

Compound: Cc1c(C(=O)Nc2ccccc2)oc2cccc(OC3CCNCC3)c12
- EC50 (Plasmodium falciparum): 5.3 µM
- IC50 [1]: 28.8 µM
- Ratio IC50 [3]: > 10

Compound: Cc1c(C(=O)OCC2CCCCC2)oc2cccc(OC3CCNCC3)c12
- IC50 [1]: 9.7 µM

Compound: Cc1c(C(=O)OCCCc2ccccc2)oc2cccc(OC3CCNCC3)c12
- IC50 [1]: 36.2 µM

Compound: Cc1c(C(=O)Oc2ccccc2)oc2cccc(OC3CCNCC3)c12
- EC50 (Plasmodium falciparum): 10 µM
- IC50 [1]: 24.4 µM
- Ratio IC50 [3]: > 20

Compound: Cc1c(/C=C\c2ccccc2)oc2cccc(OC3CCNCC3)c12
- IC50 [1]: 72 µM

Compound: Cc1c(C(=O)/C=C/c2ccccc2)oc2cccc(OC3CCNCC3)c12
- EC50 (Plasmodium falciparum): 2.5 µM
- IC50 [1]: 3.5 µM
- Ratio IC50 [3]: 14

Compound: Cc1c(C(=O)c2ccccc2)oc2cccc(OC3CCNCC3)c12
- EC50 (Plasmodium falciparum): 5.3 µM
- IC50 [1]: 22 µM
- Ratio IC50 [3]: > 5

- EC50 (Plasmodium falciparum): 4 µM
- Ratio IC50 [3]: > 20
Compound: Cc1c(C(=O)CCc2ccccc2)oc2cccc(OC3CCNCC3)c12

- IC50 [1]: > 200 µM
Compound: Cc1c(C(=O)NC(C)C)oc2cccc(OC3CCNCC3)c12
